# Active and inactive are the calls of the source. The rule behind the calls is not given here.
# What was measured:
# [1] = test system: Trypanosoma brucei rhodesiense; assay: Antitrypanosomal activity against Trypanosoma brucei rhodesiense infected in vervet monkey assessed as body weight change at 1 mg/kg, po administered on day 7 post infection for 5 days; format: functional
# How it was run: (§1)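 Body weight change is given as percent of the mean preinfection weight (n=3 per group). It was recorded at day 0 p.t., day 28 p.t. and end point. Oral gavage was once daily: 5 days from day 7 p.i., or 10 days from day 28 p.i.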
# [2] = test system: Trypanosoma brucei rhodesiense; assay: Antitrypanosomal activity against Trypanosoma brucei rhodesiense infected in vervet monkey assessed as body weight change at 3 mg/kg, po administered on day 7 post infection for 5 days; format: functional; how it was run: as §1
# [3] = test system: Trypanosoma brucei rhodesiense; assay: Antitrypanosomal activity against Trypanosoma brucei rhodesiense infected in vervet monkey assessed as body weight change at 10 mg/kg, po administered on day 7 post infection for 5 days; format: functional; how it was run: as §1
# [4] = test system: Trypanosoma brucei rhodesiense; assay: Antitrypanosomal activity against Trypanosoma brucei rhodesiense infected in vervet monkey assessed as body weight change at 10 mg/kg, po administered on day 28 post infection for 10 days; format: functional; how it was run: as §1
# [5] = test system: Trypanosoma brucei rhodesiense; assay: Antitrypanosomal activity against Trypanosoma brucei rhodesiense infected in vervet monkey 463 assessed as time to detect parasitemia at 1 mg/kg, po administered on day 7 post infection for 5 days; format: functional
# How it was run: (§2)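 Parasitemia was monitored from 3 days p.i. in ear-prick or inguinal venous blood. Methods were wet-film microscopy (detection limit 10^5 trypanosomes/ml) and hematocrit centrifugation technique (detection limit 10^3 trypanosomes/ml). Drug was given once daily by oral gavage: 5 days from day 7 p.i., or 10 days from day 28 p.i.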
# [6] = test system: Trypanosoma brucei rhodesiense; assay: Antitrypanosomal activity against Trypanosoma brucei rhodesiense infected in vervet monkey 463 assessed as time to detect parasitemia in wet films of blood at 1 mg/kg, po administered on day 7 post infection for 5 days by hematocrit centrifugation technique; format: functional; how it was run: as §2
# [7] = test system: Trypanosoma brucei rhodesiense; assay: Antitrypanosomal activity against Trypanosoma brucei rhodesiense infected in vervet monkey 463 assessed as time to detect CSF parasitosis at 1 mg/kg, po administered on day 7 post infection for 5 days measured after 7 to 14 days; format: functional, organism-based; design: dose 1 mg/kg
# How it was run: (§3)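 Trypanosomes and white cells in free-flowing CSF were counted by hemocytometer. Negative CSF was centrifuged and re-examined. Samples still negative were inoculated at 0.2 ml intraperitoneally into two mice each. Drug was given once daily by oral gavage: 5 days from day 7 p.i., or 10 days from day 28 p.i.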
# [8] = test system: Trypanosoma brucei rhodesiense; assay: Antitrypanosomal activity against Trypanosoma brucei rhodesiense infected in vervet monkey 484 assessed as time to detect parasitemia in wet films of blood at 1 mg/kg, po administered on day 7 post infection for 5 days by hematocrit centrifugation technique; format: functional; how it was run: as §2
# [9] = test system: Trypanosoma brucei rhodesiense; assay: Antitrypanosomal activity against Trypanosoma brucei rhodesiense infected in vervet monkey 484 assessed as time to detect CSF parasitosis at 1 mg/kg, po administered on day 7 post infection for 5 days measured after 14 to 21 days by microscopy; format: functional; how it was run: as §3
# [10] = test system: Trypanosoma brucei rhodesiense; assay: Antitrypanosomal activity against Trypanosoma brucei rhodesiense infected in vervet monkey 485 assessed as time to detect CSF parasitosis at 1 mg/kg, po administered on day 7 post infection for 5 days measured after 14 to 21 days by microscopy; format: functional; how it was run: as §3
# [11] = test system: Trypanosoma brucei rhodesiense; assay: Antitrypanosomal activity against Trypanosoma brucei rhodesiense infected in vervet monkey 482 assessed as time to detect parasitemia at 3 mg/kg, po administered on day 7 post infection for 5 days; format: functional; how it was run: as §2
# [12] = test system: Trypanosoma brucei rhodesiense; assay: Antitrypanosomal activity against Trypanosoma brucei rhodesiense infected in vervet monkey 482 assessed as time to detect parasitemia in wet films of blood at 3 mg/kg, po administered on day 7 post infection for 5 days by hematocrit centrifugation technique; format: functional; how it was run: as §2
# [13] = test system: Trypanosoma brucei rhodesiense; assay: Antitrypanosomal activity against Trypanosoma brucei rhodesiense infected in vervet monkey 483 assessed as time to detect CSF parasitosis at 3 mg/kg, po administered on day 7 post infection for 5 days measured after 7 to 14 days; format: functional; how it was run: as §3
# [14] = test system: Trypanosoma brucei rhodesiense; assay: Antitrypanosomal activity against Trypanosoma brucei rhodesiense infected in vervet monkey 483 assessed as time to detect CSF parasitosis at 3 mg/kg, po administered on day 7 post infection for 5 days measured after 14 to 21 days by microscopy; format: functional; how it was run: as §3
# [15] = test system: Trypanosoma brucei rhodesiense; assay: Antitrypanosomal activity against Trypanosoma brucei rhodesiense infected in vervet monkey 411 assessed as cure from infection at 3 mg/kg, po administered on day 7 post infection for 5 days; format: functional, organism-based; design: dose 3 mg/kg
# How it was run: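 Vervet monkeys (n=3 per group), infected with T. b. rhodesiense KETRI 2537. Dosed by oral gavage with a suspension once daily for 5 consecutive days from day 7 p.i. Cure meant no trypanosomes over 180 days p.t. in blood (wet film, HCT) or CSF (hemocytometer, centrifugation), with mouse subinoculation of negative samples.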
# [16] = test system: Trypanosoma brucei rhodesiense; assay: Antitrypanosomal activity against Trypanosoma brucei rhodesiense infected in vervet monkey 501 assessed as time to detect parasitemia at 10 mg/kg, po administered on day 28 post infection for 10 days; format: functional; how it was run: as §2
# [17] = test system: Trypanosoma brucei rhodesiense; assay: Antitrypanosomal activity against Trypanosoma brucei rhodesiense infected in vervet monkey 501 assessed as time to detect parasitemia in wet films of blood at 10 mg/kg, po administered on day 28 post infection for 10 days by hematocrit centrifugation technique; format: functional; how it was run: as §2
# [18] = test system: Trypanosoma brucei rhodesiense; assay: Antitrypanosomal activity against Trypanosoma brucei rhodesiense infected in vervet monkey 501 assessed as time to detect CSF parasitosis at 10 mg/kg, po administered on day 28 post infection for 10 days measured after 7 to 14 days; format: functional, organism-based; design: dose 10 mg/kg; how it was run: as §3
# [19] = test system: Trypanosoma brucei rhodesiense; assay: Antitrypanosomal activity against Trypanosoma brucei rhodesiense infected in vervet monkey assessed as body weight change at 10 mg/kg, po administered on day 14 post infection for 5 days measured on day 28 post treatment; format: functional
# [20] = test system: Trypanosoma brucei rhodesiense; assay: Antitrypanosomal activity against Trypanosoma brucei rhodesiense infected in vervet monkey assessed as body weight change at 10 mg/kg, po administered on day 28 post infection for 10 days measured on day 28 post treatment; format: functional; how it was run: as §1
# [21] = test system: Trypanosoma brucei rhodesiense; assay: Antitrypanosomal activity against Trypanosoma brucei rhodesiense infected in vervet monkey assessed as change in packed cell volume at 10 mg/kg, po administered on day 7 post infection for 5 days; format: functional
# How it was run: (§4)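 Vervet monkeys, three per group, were infected intravenously with T. b. rhodesiense KETRI 2537. From day 7 p.i., a drug suspension was given by oral gavage once daily for 5 consecutive days. Packed cell volume was expressed as % change from the group's mean preinfection value. PCV was read at day 0 p.t., day 28 p.t. and endpoint, with follow-up to 180 days p.t.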
# [22] = test system: Trypanosoma brucei rhodesiense; assay: Antitrypanosomal activity against Trypanosoma brucei rhodesiense infected in vervet monkey assessed as change in packed cell volume at 1 mg/kg, po administered on day 7 post infection for 5 days measured on day 28 post treatment; format: functional; how it was run: as §4
# [23] = test system: Trypanosoma brucei rhodesiense; assay: Antitrypanosomal activity against Trypanosoma brucei rhodesiense infected in vervet monkey assessed as change in packed cell volume at 3 mg/kg, po administered on day 7 post infection for 5 days measured on day 28 post treatment; format: functional; how it was run: as §4
# [24] = test system: Trypanosoma brucei rhodesiense; assay: Antitrypanosomal activity against Trypanosoma brucei rhodesiense infected in vervet monkey assessed as change in packed cell volume at 10 mg/kg, po administered on day 7 post infection for 5 days measured on day 28 post treatment; format: functional; how it was run: as §4
# [25] = test system: Trypanosoma brucei rhodesiense; assay: Antimicrobial activity against Trypanosoma brucei rhodesiense infected in vervet monkeys assessed as cure from infection at 10 mg/kg, po administered for 10 days
# [26] = test system: Trypanosoma brucei rhodesiense; assay: Antitrypanosomal activity against Trypanosoma brucei rhodesiense infected in vervet monkey 471 assessed as time to detect parasitemia in wet films of blood at 10 mg/kg, po administered on day 14 post infection for 5 days by hematocrit centrifugation technique
smiles,measurement,setting,value
CONC(=N)c1ccc(-c2ccc(-c3ccc(C(=N)NOC)cc3)o2)cc1 [PAFURAMIDINE],Activity,[1],-2.2%
same,Activity,[2],-5%
same,Activity,[3],-6.3%
same,Activity,[4],-10.5%
same,Time,[5],7 days
same,Time,[6],9 days
same,Time,[7],inactive
same,Time,[8],4 days
same,Time,[9],14 days
same,Time,[10],21 days
same,Time,[11],55 days
same,Time,[12],79 days
same,Time,[13],69 days
same,Time,[14],55 days
same,Time,[15],Active
same,Time,[16],56 days
same,Time,[17],73 days
same,Time,[18],inactive
same,Activity,[19],-5.2%
same,Activity,[20],-8.1%
same,Activity,[21],-5.8%
same,Activity,[22],-17%
same,Activity,[23],-2.9%
same,Activity,[24],-1.6%
same,Activity,[25],inactive
same,Time,[26],87 days
